Broadly, the inhibition is the relative decrease from the control value, in per cent. Usually IC50 stands for the point on the concentration scale where inhibition reaches its midpoint. Low values mean inhibition by little substance, high ones a need for much substance. A word on the Kd: it is the equilibrium constant for the complex coming apart. A high value points to lower affinity.

Molecules are shown by their SMILES. The source made the active and inactive calls. The calls are words filed in the database; no cut-off is given here.

The values that follow come from ChEMBL document CHEMBL3352392, “Identification of novel thiadiazoloacrylamide analogues as inhibitors of dengue-2 virus NS2B/NS3 protease” (Bioorg Med Chem, 2014).

Assay [1] addresses Genome polyprotein (dengue virus type 2) (UniProt P12823). Put plainly: Inhibition of Dengue virus 2 NS2B/NS3 protease using Bz-Nle-Lys-Arg-Arg-AMC as substrate preincubated at 20 uM for 30 mins before substrate addition by fluorescence assay. Summed up: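 E. coli BL21-expressed DENV2 NS2B-NS3pro, 200 nM, with compound at 20 µM in 50 mM Tris-HCl pH 8.5, 10 mM NaCl, 20% glycerol, 1 mM CHAPS, 37 °C for 30 min. Bz-Nle-Lys-Arg-Arg-AMC added to start. Fluorescence read every 10 s for 5 min (ex 380/em 460 nm). Inhibition rate from maximum reaction rate with versus without compound. Aprotinin 1 µM as positive control.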

The target in assay [2] is T1, Genome polyprotein (dengue virus type 2, UniProt P12823). The assay can be described thus: Inhibition of Dengue virus 2 NS2B/NS3 protease using Bz-Nle-Lys-Arg-Arg-AMC as substrate preincubated for 30 mins before substrate addition by fluorescence assay. Summed up:
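Purified DENV2 NS2B-NS3pro (200 nM; E. coli BL21) mixed with compound at eleven levels, 0.1 nM–200 µM, in pH 8.5 Tris-HCl buffer with 10 mM NaCl, 20% glycerol, 1 mM CHAPS. Preincubated 30 min at 37 °C, then Bz-Nle-Lys-Arg-Arg-AMC added. AMC fluorescence (380/460 nm) followed every 10 s over 5 min. IC50 from the concentration series.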

The target of assay [3] is T1, Genome polyprotein. The assay can be described thus: (§1) Binding affinity to Dengue virus 2 NS2B/NS3 protease by SPR assay. Put shortly: (§2)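 DENV2 NS2B/NS3pro purified from E. coli BL21 and amine-coupled onto a CM5 chip in 10 mM sodium acetate, pH 3.95. Compounds serially diluted in HBS (0.01 M HEPES, 0.15 M NaCl, 3 mM EDTA, 0.005% P20, pH 7.4). Biacore 3000 SPR gave the equilibrium KD.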

Assay [4] deals with Genome polyprotein (dengue virus type 2) (UniProt P12823). The description is as §1. Summed up: as §2

The molecule `N#C/C(=C\c1cn(Cc2ccccc2)c2ccccc12)C(=O)Nc1nnc(SCc2ccccc2)s1` displayed an inhibition in assay [1] of 79%. On Genome polyprotein [2], this molecule yielded an IC50 of 4.44 µM. On Genome polyprotein [3], binding was put at a Kd of 3.59 µM.

In assay [1], `N#C/C(=C\c1cn(Cc2ccc(C(F)(F)F)cc2C(F)(F)F)c2ccccc12)C(=O)Nc1nnc(SCc2ccccc2)s1` displayed an inhibition of 54.1%.

In turn, `N#C/C(=C\c1cn(Cc2ccc(C(F)(F)F)cc2)c2ccccc12)C(=O)Nc1nnc(SCc2ccccc2)s1` registered an inhibition in assay [1] of 45.9%.

In assay [1], `N#C/C(=C\c1cn(Cc2ccccc2F)c2ccccc12)C(=O)Nc1nnc(SCc2ccccc2)s1` yielded an inhibition of 88.9%. At Genome polyprotein [2], this molecule yielded an IC50 of 3.58 µM.

Consider `Cc1ccccc1CSc1nnc(NC(=O)/C(C#N)=C/c2cn(Cc3ccccc3)c3ccccc23)s1`, for which, in assay [1], the inhibition is 69.4%.

Regarding `N#C/C(=C\c1cn(Cc2ccc(F)cc2)c2ccccc12)C(=O)Nc1nnc(SCc2ccccc2)s1`, the inhibition in assay [1] turned out to be 86.5%. Further, it took 2.24 µM to reach half-maximal inhibition against Genome polyprotein [2] (IC50). For the same molecule, at Genome polyprotein [3], binding was put at a Kd of 2.07 µM.

`N=C1/C(=C/c2cn(Cc3ccccc3)c3ccccc23)C(=O)N=C2SC(SCc3ccccc3)=NN12`: the inhibition in assay [1] was found to be 72%. On Genome polyprotein [2], this molecule displayed an IC50 of 6.09 µM.

Regarding `O=C(/C=C/c1cn(Cc2ccccc2)c2ccccc12)Nc1nnc(C(F)(F)F)s1`, the result in assay [4] was inactive.

In assay [1], `N#C/C(=C\c1cn(Cc2ccccc2)c2ccccc12)C(=O)Nc1nnc(SCc2ccc(F)cc2)s1` showed an inhibition of 83.4%. The molecule also showed an IC50 against Genome polyprotein [2] of 3.72 µM.

`N#C/C(=C\c1cn(Cc2ccccc2)c2ccccc12)C(=O)Nc1nnc(SCc2ccc(Br)cc2)s1` returned an inhibition in assay [1] of 65.8%.

Molecule `COc1ccc(CSc2nnc(NC(=O)/C(C#N)=C/c3cn(Cc4ccccc4)c4ccccc34)s2)cc1` came in with an inhibition in assay [1] of 76.3%. Also, the IC50 at Genome polyprotein [2] came out at 3.44 µM.

Regarding `N#C/C(=C\c1cn(Cc2ccccc2)c2ccccc12)C(=O)Nc1nnc(SCc2cccc3ccccc23)s1`, in assay [1], the inhibition stood at 50%.

Molecule `N#C/C(=C\c1cn(Cc2ccccc2)c2ccccc12)C(=O)Nc1nnc(C(F)(F)F)s1` had an inhibition in assay [1] of 76%. This molecule also had an IC50 on Genome polyprotein [2] of 10.1 µM. For the same molecule, the Kd on Genome polyprotein [3] worked out at 9.27 µM.

In the case of `N#C/C(=C\c1cn(Cc2ccccc2)c2ccccc12)C(=O)Nc1nnc(SCc2ccccc2Cl)s1`, in assay [1], the inhibition was 63.5%.

On to `N#C/C(=C\c1cn(Cc2ccccc2)c2ccccc12)C(=O)Nc1nnc(SCc2ccc(Cl)cc2)s1`, for which the inhibition in assay [1] is 63.4%.

On to `N#C/C(=C\c1cn(Cc2ccccc2C#N)c2ccccc12)C(=O)Nc1nnc(SCc2ccccc2)s1`, for which the inhibition in assay [1] stood at 85.8%. The same molecule had an IC50 against Genome polyprotein [2] of 2.86 µM.
